Reference: article PMC4201344 (ACS Chemical Biology, 2014)
Numbering of substitutions follows the chain as printed. “Also recorded” adds a separate entry of the source.

How the values were obtained:
Type in all cases: cell-based, C. elegans
Details in all cases: glutamate
[1] = system: GluClβ T6′S, Y206TAG Br–Phe; experiment: two-electrode voltage clamp, Xenopus laevis oocytes, nonsense suppression
GluClβ T6′S, S126A/Y156F = GluClβ T6′S, S126A/Y156F (Caenorhabditis elegans, UniProt Q17328, S152A/T283S/Y182F); experiment: two-electrode voltage clamp, Xenopus laevis oocytes
GluClβ T6′S, S126A/Y156F, sequence (Q17328 23-434 S152A/Y182F/T283S): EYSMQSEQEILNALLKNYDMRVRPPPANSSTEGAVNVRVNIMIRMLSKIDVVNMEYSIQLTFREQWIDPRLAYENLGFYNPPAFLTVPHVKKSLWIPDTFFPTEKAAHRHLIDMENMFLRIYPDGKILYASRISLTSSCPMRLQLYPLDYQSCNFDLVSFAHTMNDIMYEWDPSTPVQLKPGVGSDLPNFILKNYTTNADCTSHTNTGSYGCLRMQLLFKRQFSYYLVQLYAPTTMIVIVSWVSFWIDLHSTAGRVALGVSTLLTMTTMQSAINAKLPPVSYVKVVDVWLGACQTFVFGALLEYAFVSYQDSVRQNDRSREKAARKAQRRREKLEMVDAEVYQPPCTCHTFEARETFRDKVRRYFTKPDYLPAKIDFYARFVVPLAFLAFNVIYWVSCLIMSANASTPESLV
Procedure, shortened: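 C. elegans GluClβ (mammalian codon-optimised) in pGEMhe, mutated by QuikChange; T7 mRNA. […] Voltage clamp at −60 mV in Ca-free ND96, pH 7.5. […] Peak currents taken from baseline, normalised, averaged per concentration, and fit to Hill equation (EC50, nH).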

[2] = system: GluClβ with α signal peptide, T6′S, F96TAG F1–Phe; experiment: two-electrode voltage clamp, Xenopus laevis oocytes, nonsense suppression
GluClβ T6′S, Y156F = GluClβ T6′S, Y156F (Caenorhabditis elegans, UniProt Q17328, T283S/Y182F); experiment: two-electrode voltage clamp, Xenopus laevis oocytes
[3] = target: T1, GluClβ with α signal peptide, T6′S, Y156TAG Phe (Caenorhabditis elegans, UniProt Q17328, T283S/Y182F); experiment: two-electrode voltage clamp, Xenopus laevis oocytes, nonsense suppression
T1 sequence (Q17328 23-434 Y182F/T283S): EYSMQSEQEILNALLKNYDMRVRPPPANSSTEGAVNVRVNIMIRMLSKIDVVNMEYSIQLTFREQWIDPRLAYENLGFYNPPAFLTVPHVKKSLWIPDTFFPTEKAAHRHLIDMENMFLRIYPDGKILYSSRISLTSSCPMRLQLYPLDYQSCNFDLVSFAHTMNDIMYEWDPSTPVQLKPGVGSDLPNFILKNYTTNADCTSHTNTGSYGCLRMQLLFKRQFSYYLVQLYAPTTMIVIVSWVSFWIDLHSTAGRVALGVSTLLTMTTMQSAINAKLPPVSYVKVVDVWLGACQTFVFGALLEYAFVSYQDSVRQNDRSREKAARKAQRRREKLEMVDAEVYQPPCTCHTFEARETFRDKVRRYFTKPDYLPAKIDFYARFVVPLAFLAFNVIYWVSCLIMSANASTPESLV
Procedure, shortened: (§1)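 Site-specific TAG codon, read by 74mer THG73 tRNA ligated to dCA-acylated amino acid; NVOC removed by 5 min xenon-lamp irradiation just before injection. Oocytes coinjected with 37.5 ng mRNA plus ~1 μg/μL tRNA at 48 and 24 h pre-recording; unacylated 76mer tRNA served as read-through control.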

GluClβ A17′S = target: T2, GluClβ A17′S (Caenorhabditis elegans, UniProt Q17328, A294S); experiment: two-electrode voltage clamp, Xenopus laevis oocytes
T2 sequence (Q17328 23-434 A294S): T1 sequence (Q17328 23-434 Y182F/T283S) with F160Y, S261T, A272S

[4] = system: GluClβ with α signal peptide, T6′S, Y156TAG F3–Phe; experiment: two-electrode voltage clamp, Xenopus laevis oocytes, nonsense suppression
[5] = system: GluClβ T6′S, Y206TAG CN–Phe; experiment: as above
GluClβ A17′T = target: T3, GluClβ A17′T (Caenorhabditis elegans, UniProt Q17328, A294T); experiment: two-electrode voltage clamp, Xenopus laevis oocytes
T3 sequence (Q17328 23-434 A294T): T1 sequence (Q17328 23-434 Y182F/T283S) with F160Y, S261T, A272T

[6] = system: GluClβ with α signal peptide, T6′S, Y156TAG F2–Phe; experiment: two-electrode voltage clamp, Xenopus laevis oocytes, nonsense suppression
[7] = system: GluClβ T6′S, Y206TAG OMe–Phe; experiment: as above
[8] = system: GluClβ with α signal peptide, T6′S, Y156TAG OMe–Phe; experiment: two-electrode voltage clamp, Xenopus laevis oocytes, nonsense suppression
Procedure, shortened: as §1

- EC50 [1]: 980 ± 30 µM
- EC50 (GluClβ T6′S, S126A/Y156F): no response
- EC50 [2]: 80 ± 2 µM
- EC50 (GluClβ T6′S, Y156F): 6.4 ± 0.4 mM
- Hill (GluClβ T6′S, Y156F): 1.6 ± 0.1
- EC50 [3]: 17 ± 1 mM
- Hill [3]: 1.7 ± 0.1
- Imax [3]: 1–4 μA
- EC50 (GluClβ A17′S): 230 ± 10 µM
- Hill (GluClβ A17′S): 2.5 ± 0.1
- Imax (GluClβ A17′S): 0.6–12 μA
- EC50 [4]: 65 ± 5 mM
- EC50 [5]: 19 ± 1 mM
- EC50 (GluClβ A17′T): 58 ± 1 µM
- Hill (GluClβ A17′T): 2.8 ± 0.1
- Imax (GluClβ A17′T): 0.3–13 μA
- EC50 [6]: 49 ± 3 mM
- EC50 [7]: 560 ± 10 µM
Compound: N[C@@H](CCC(=O)O)C(=O)O [glutamate]
- Hill [1]: 2.5 ± 0.1
- Imax [1]: 0.08–6 μA
- Hill [2]: 2.8 ± 0.2
- Imax [2]: 0.1–0.5 μA
- Hill [4]: 1.7 ± 0.1
- Imax [4]: 0.3–2 μA
- Hill [5]: 2.8 ± 0.2
- Imax [5]: 0.8–6 μA
- Hill [6]: 1.8 ± 0.1
- Imax [6]: 0.2–4 μA
- Hill [7]: 1.8 ± 0.1
- Imax [7]: 0.1–1.4 μA
- EC50 [8]: nonfunctional; also recorded: no response
